The results in this text go back to ChEMBL document CHEMBL1136453, “New classes of antibacterial oxazolidinones with C-5, methylene O-linked heterocyclic side chains” (2003).

The test system of experiment [1] is Staphylococcus aureus. Nature of the experiment: In vivo antibacterial activity against Staphylococcus aureus after intravenous administration (10 mg/kg) in mice using (MTT) mouse thigh test.
In another experiment the test system is Streptococcus pyogenes. Nature of the experiment: In vitro minimum inhibitory concentration against Streptococcus pyogenes penicillin sensitive. The format is functional. In a few lines:
(§1)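 Agar dilution per NCCLS protocol with doubling dilutions from 128 to 0.008 mg/L, incubated at 37 °C. Strains came from an in-house culture collection. MIC reported in mg/L.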

For experiment [2], the system named is Staphylococcus aureus. Nature of the experiment: In vitro minimum inhibitory concentration against Staphylococcus aureus MRQR. Type of experiment: functional.
The nature of experiment [3]: In vivo antibacterial activity against Staphylococcus aureus after intravenous administration (5 mg/kg) in mice using (MTT) mouse thigh test.
For experiment [4], the system named is Staphylococcus aureus. Briefly: In vitro minimum inhibitory concentration against Staphylococcus aureus Oxford. Type of experiment: functional. As to conditions: Staphylococcus aureus; read-out: MIC.
Another experiment concerns Enterococcus faecalis. Briefly: In vitro minimum inhibitory concentration against Enterococcus faecalis. Type of experiment: functional. In a few lines:
as §1

For experiment [5], the system named is Staphylococcus aureus. Nature of the experiment: In vitro minimum inhibitory concentration against coagulase negative Staphylococcus aureus methicillin resistant (CNSMR). The format is functional.
Experiment [6] relates to Mus musculus. Nature of the experiment: In vivo antibacterial activity against Staphylococcus aureus after intravenous administration (10 mg/kg) in mice using (MTT) mouse thigh test.
Experiment [7] deals with Mus musculus. Nature of the experiment: In vivo antibacterial activity against Staphylococcus aureus after intravenous administration (5 mg/kg) in mice using (MTT) mouse thigh test.

≈ marks a conversion by molar mass, not a printed value.

The term MIC denotes the smallest concentration in the dilution series that meets the test's criterion for growth inhibition. `O=C1O[C@@H](COc2ccsn2)CN1c1ccc(C2=CCOCC2)c(F)c1`: the figures for the Activity (in the experiment on Staphylococcus aureus [1]; in [3]) were 0.21 and 0.01, respectively. Moreover, the MIC in the experiment with Streptococcus pyogenes turned out to be 0.5 µg/mL (≈ 1.33 µM); against Staphylococcus aureus [2] it was 0.25 µg/mL (≈ 0.664 µM); in the experiment with Staphylococcus aureus [4], 0.25 µg/mL (≈ 0.664 µM); against Enterococcus faecalis, 0.5 µg/mL (≈ 1.33 µM); against Staphylococcus aureus [5], 0.25 µg/mL (≈ 0.664 µM).
On to `CC(=O)NC[C@H]1CN(c2ccc(C3=CCOCC3)c(F)c2)C(=O)O1`, for which the Activity is listed as 1.34 with Staphylococcus aureus [1] and 0.6 in experiment [3]. For the same molecule, the MIC with Streptococcus pyogenes was 0.13 µg/mL (≈ 0.389 µM); in the experiment with Staphylococcus aureus [2], 0.25 µg/mL (≈ 0.748 µM); with Staphylococcus aureus [4] it was 0.13 µg/mL (≈ 0.389 µM); against Enterococcus faecalis, 0.13 µg/mL (≈ 0.389 µM); in the experiment on Staphylococcus aureus [5] it was 0.13 µg/mL (≈ 0.389 µM).
In the case of `O=C1O[C@@H](COc2ccccn2)CN1c1ccc(C2=CCOCC2)c(F)c1`, the Activity in the experiment with Staphylococcus aureus [1] was determined as 0.15; in [3] it was 0. Moreover, the MIC amounted to 2 µg/mL (≈ 5.4 µM) against Streptococcus pyogenes; 1 µg/mL (≈ 2.7 µM) with Staphylococcus aureus [2]; 0.5 µg/mL (≈ 1.35 µM) in the experiment on Staphylococcus aureus [4]; 2 µg/mL (≈ 5.4 µM) with Enterococcus faecalis; 1 µg/mL (≈ 2.7 µM) against Staphylococcus aureus [5].
With `O=C([C@@H](O)CO)N1CC=C(c2ccc(N3C[C@H](COc4ccon4)OC3=O)cc2F)CC1`, the Activity in the experiment on Staphylococcus aureus [1] is listed as 1.04; in experiment [3] it was 0.63. Moreover, the MIC in the experiment with Streptococcus pyogenes was 0.5 µg/mL (≈ 1.12 µM); in the experiment on Staphylococcus aureus [2] it was 0.5 µg/mL (≈ 1.12 µM); in the experiment with Staphylococcus aureus [4] it was 0.25 µg/mL (≈ 0.559 µM); in the experiment with Enterococcus faecalis, 1 µg/mL (≈ 2.24 µM); against Staphylococcus aureus [5], 0.5 µg/mL (≈ 1.12 µM).
As for `O=C1O[C@@H](COc2ccon2)CN1c1ccc(C2=CCN(C(=S)CO)CC2)c(F)c1`, the Activity with Staphylococcus aureus [1] is listed as 0.07; in experiment [3], -0.01. Also, the MIC in the experiment on Streptococcus pyogenes is 0.25 µg/mL (≈ 0.577 µM); against Staphylococcus aureus [2], 0.5 µg/mL (≈ 1.15 µM); in the experiment on Staphylococcus aureus [4], 0.25 µg/mL (≈ 0.577 µM); in the experiment on Enterococcus faecalis it was 0.5 µg/mL (≈ 1.15 µM); with Staphylococcus aureus [5], 0.25 µg/mL (≈ 0.577 µM).
With `O=CN1CC=C(c2c(F)cc(N3C[C@H](COc4ccon4)OC3=O)cc2F)CC1`, the Activity with Staphylococcus aureus [1] is on record as 0.43; in experiment [3], -0.01. Moreover, the MIC against Streptococcus pyogenes was 0.5 µg/mL (≈ 1.23 µM); with Staphylococcus aureus [2], 0.5 µg/mL (≈ 1.23 µM); in the experiment on Staphylococcus aureus [4], 0.25 µg/mL (≈ 0.617 µM); in the experiment with Enterococcus faecalis, 1 µg/mL (≈ 2.47 µM); in the experiment with Staphylococcus aureus [5] it was 0.5 µg/mL (≈ 1.23 µM).
`O=C(CO)N1CC=C(c2ccc(N3C[C@H](COc4ccon4)OC3=O)cc2F)CC1`: the Activity turned out to be 1.2 with Staphylococcus aureus [1] and 0.71 in [3]. The MIC against Streptococcus pyogenes worked out at 0.5 µg/mL (≈ 1.2 µM); with Staphylococcus aureus [2], 0.5 µg/mL (≈ 1.2 µM); with Staphylococcus aureus [4], 0.25 µg/mL (≈ 0.599 µM); with Enterococcus faecalis it was 1 µg/mL (≈ 2.4 µM); against Staphylococcus aureus [5], 0.5 µg/mL (≈ 1.2 µM).
As to `Cc1no[n+]([O-])c1OC[C@H]1CN(c2ccc(C3=CCOCC3)c(F)c2)C(=O)O1`, the values for the Activity (in the experiment on Staphylococcus aureus [1]; in [3]) were 0.2 and 0.03, respectively. The MIC is 4 µg/mL (≈ 10.2 µM) against Streptococcus pyogenes; 2 µg/mL (≈ 5.11 µM) with Staphylococcus aureus [2]; 1 µg/mL (≈ 2.56 µM) with Staphylococcus aureus [4]; 2 µg/mL (≈ 5.11 µM) in the experiment on Enterococcus faecalis; 2 µg/mL (≈ 5.11 µM) in the experiment on Staphylococcus aureus [5].
`O=C(OC[C@@H](O)CO)N1CC=C(c2ccc(N3C[C@H](COc4ccon4)OC3=O)cc2F)CC1`: the Activity is 0.48 in the experiment on Staphylococcus aureus [1] and 0.27 in experiment [3]. Also, the MIC worked out at 0.5 µg/mL (≈ 1.05 µM) with Streptococcus pyogenes; 0.5 µg/mL (≈ 1.05 µM) with Staphylococcus aureus [2]; 0.25 µg/mL (≈ 0.524 µM) with Staphylococcus aureus [4]; 1 µg/mL (≈ 2.09 µM) with Enterococcus faecalis; 0.5 µg/mL (≈ 1.05 µM) against Staphylococcus aureus [5].
Turning to `C[C@H](O)C(=O)N1CC=C(c2c(F)cc(N3C[C@H](COc4ccon4)OC3=O)cc2F)CC1`, the Activity was determined as 1.16 with Staphylococcus aureus [1] and 0.64 in [3]. Further, the MIC came out at 1 µg/mL (≈ 2.23 µM) against Streptococcus pyogenes; 0.5 µg/mL (≈ 1.11 µM) in the experiment with Staphylococcus aureus [2]; 0.5 µg/mL (≈ 1.11 µM) in the experiment on Staphylococcus aureus [4]; 1 µg/mL (≈ 2.23 µM) in the experiment with Enterococcus faecalis; 0.5 µg/mL (≈ 1.11 µM) with Staphylococcus aureus [5].
`CS(=O)(=O)C[C@@H](O)C(=O)N1CC=C(c2c(F)cc(N3C[C@H](COc4ccon4)OC3=O)cc2F)CC1`: the Activity with Staphylococcus aureus [1] is 1.42; in [3] it was 1.02. The MIC with Streptococcus pyogenes worked out at 0.5 µg/mL (≈ 0.948 µM); with Staphylococcus aureus [2], 0.25 µg/mL (≈ 0.474 µM); with Staphylococcus aureus [4], 0.25 µg/mL (≈ 0.474 µM); against Enterococcus faecalis, 0.5 µg/mL (≈ 0.948 µM); in the experiment with Staphylococcus aureus [5] it was 0.25 µg/mL (≈ 0.474 µM).
As for `C[C@H](O)C(=O)N1CC=C(c2ccc(N3C[C@H](COc4cnsn4)OC3=O)cc2F)CC1`, the Activity was found to be 1.14 in the experiment with Staphylococcus aureus [1] and 0.43 in experiment [3]. Moreover, the MIC against Streptococcus pyogenes is 1 µg/mL (≈ 2.23 µM); in the experiment on Staphylococcus aureus [2] it was 0.5 µg/mL (≈ 1.11 µM); in the experiment on Staphylococcus aureus [4], 0.25 µg/mL (≈ 0.557 µM); against Enterococcus faecalis it was 1 µg/mL (≈ 2.23 µM); in the experiment with Staphylococcus aureus [5] it was 0.5 µg/mL (≈ 1.11 µM).
In the case of `O=C1O[C@@H](COc2ccon2)CN1c1ccc(C2=CCOCC2)c(F)c1`, the values for the Activity (in the experiment with Staphylococcus aureus [1]; in experiment [3]) were 0.06 and -0.07, respectively. Moreover, the MIC was 0.5 µg/mL (≈ 1.39 µM) with Streptococcus pyogenes; 0.5 µg/mL (≈ 1.39 µM) with Staphylococcus aureus [2]; 0.5 µg/mL (≈ 1.39 µM) in the experiment on Staphylococcus aureus [4]; 1 µg/mL (≈ 2.78 µM) in the experiment with Enterococcus faecalis; 0.5 µg/mL (≈ 1.39 µM) in the experiment on Staphylococcus aureus [5].
For `O=C([C@@H](O)CO)N1CC=C(c2c(F)cc(N3C[C@H](CO)OC3=O)cc2F)CC1`, the figures for the Activity (in the experiment on Staphylococcus aureus [1]; in [3]) were 1.01 and 0.59, respectively. Further, the MIC in the experiment on Streptococcus pyogenes is 0.5 µg/mL (≈ 1.26 µM); against Staphylococcus aureus [2] it was 0.5 µg/mL (≈ 1.26 µM); in the experiment with Staphylococcus aureus [4], 0.25 µg/mL (≈ 0.628 µM); with Enterococcus faecalis, 1 µg/mL (≈ 2.51 µM); against Staphylococcus aureus [5], 0.25 µg/mL (≈ 0.628 µM).
For `CC(O)C(=O)N1CC=C(c2c(F)cc(N3C[C@H](COc4ccon4)OC3=O)cc2F)CC1` (single isomer, unassigned), the Activity in the experiment on Staphylococcus aureus [1] turned out to be 1.02; in [3], 0.49. For the same molecule, the MIC in the experiment on Streptococcus pyogenes amounted to 1 µg/mL (≈ 2.23 µM); in the experiment with Staphylococcus aureus [2], 0.5 µg/mL (≈ 1.11 µM); with Staphylococcus aureus [4], 0.5 µg/mL (≈ 1.11 µM); against Enterococcus faecalis, 1 µg/mL (≈ 2.23 µM); in the experiment with Staphylococcus aureus [5], 0.5 µg/mL (≈ 1.11 µM).
As for `CC(=O)NC[C@H]1CN(c2ccc(N3CCOCC3)c(F)c2)C(=O)O1` [LINEZOLID], the MIC turned out to be 1 µg/mL (≈ 2.96 µM) against Streptococcus pyogenes, 1 µg/mL (≈ 2.96 µM) against Staphylococcus aureus [2], 0.5 µg/mL (≈ 1.48 µM) in the experiment with Staphylococcus aureus [4] and 0.5 µg/mL (≈ 1.48 µM) with Staphylococcus aureus [5]. The Activity was 1.4 with Mus musculus [6] and 0.05 in the experiment with Mus musculus [7].
For the molecule `O=C([C@@H](O)CO)N1CC=C(c2c(F)cc(N3C[C@H](COc4ccon4)OC3=O)cc2F)CC1` [POSIZOLID], the results for the Activity (with Staphylococcus aureus [1]; in experiment [3]) were 0.98 and 0.7, respectively. Further, the MIC is 0.25 µg/mL (≈ 0.537 µM) with Streptococcus pyogenes; 0.5 µg/mL (≈ 1.07 µM) against Staphylococcus aureus [2]; 0.25 µg/mL (≈ 0.537 µM) in the experiment on Staphylococcus aureus [4]; 0.5 µg/mL (≈ 1.07 µM) with Enterococcus faecalis; 0.5 µg/mL (≈ 1.07 µM) with Staphylococcus aureus [5].
